Results published in ChEMBL document CHEMBL4304739, “Discovery of 3-(Indol-5-yl)-indazole Derivatives as Novel Myeloid Differentiation Protein 2/Toll-like Receptor 4 Antagonists for Treatment of Acute Lung Injury” (J Med Chem, 2019).
Active and inactive are the calls of the source. The rule behind the calls is not given here.

Tests used:
[1] = molecular target: Dual specificity mitogen-activated protein kinase kinase 2 (Homo sapiens) (UniProt P36507); assay: Inhibition of wild-type human full length MEK2 (M1 to V400 residues) expressed in mammalian expression system at 1 uM by Kinomescan method
In short: (§1)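 KINOMEscan competition binding screen at 1 μM compound. Results reported as % of control = (test − positive control)/(DMSO negative control − positive control) × 100, where lower values mean stronger hits.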

[2] = molecular target: ALK tyrosine kinase receptor (Homo sapiens) (UniProt Q9UM73); assay: Inhibition of wild-type human partial length ALK (I1088 to E1409 residues) expressed in mammalian expression system at 1 uM by Kinomescan method
In short: (§2)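 Binding-competition screen on the KINOMEscan platform, run by the provider, with the test compound at 1 μM. Readout is percent of control: (test signal − positive control signal)/(negative control signal − positive control signal) × 100. The DMSO negative control is set as 100% Ctrl and a control compound as 0% Ctrl. Lower values mean stronger hits.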

[3] = molecular target: Mitogen-activated protein kinase 8 (Homo sapiens) (UniProt P45983); assay: Inhibition of wild-type human full length JNK1 (M1 to Q384 residues) expressed in mammalian expression system at 1 uM by Kinomescan method; in short: as §1
Mitogen-activated protein kinase 8 (Homo sapiens), sequence (P45983 whole entry, the tested form may be a part): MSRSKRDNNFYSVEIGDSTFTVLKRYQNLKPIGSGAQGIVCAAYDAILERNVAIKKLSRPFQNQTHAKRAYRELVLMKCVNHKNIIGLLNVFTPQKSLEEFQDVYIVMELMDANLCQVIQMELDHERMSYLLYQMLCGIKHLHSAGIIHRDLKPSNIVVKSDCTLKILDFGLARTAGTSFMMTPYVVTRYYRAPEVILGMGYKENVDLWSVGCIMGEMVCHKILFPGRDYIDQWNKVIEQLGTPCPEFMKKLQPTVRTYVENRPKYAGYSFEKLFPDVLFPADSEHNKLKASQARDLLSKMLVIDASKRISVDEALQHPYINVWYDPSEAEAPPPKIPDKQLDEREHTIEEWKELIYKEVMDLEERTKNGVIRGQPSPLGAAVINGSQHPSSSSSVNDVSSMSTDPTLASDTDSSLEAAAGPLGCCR

[4] = molecular target: Dual specificity tyrosine-phosphorylation-regulated kinase 1B (Homo sapiens) (UniProt Q9Y463); assay: Inhibition of wild-type human full length DYRK1B (M1 to S629 residues) expressed in bacterial expression system at 1 uM by Kinomescan method; in short: as §1
[5] = molecular target: Tyrosine-protein kinase ABL1 (Homo sapiens) (UniProt P00519); assay: Inhibition of wild-type human phosphorylated ABL1 (S229 to K512 residues) expressed in mammalian expression system at 1 uM by Kinomescan method
In short: (§3)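 Single-concentration screen at 1 μM on the KINOMEscan panel (98 kinases), run by the platform provider. Results are given as percent of control: % Ctrl = [(test signal − positive control signal)/(negative control signal − positive control signal)] × 100. DMSO serves as negative control (100% Ctrl) and a control compound as positive control (0% Ctrl). Lower values mean stronger binding hits.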

[6] = molecular target: Mitogen-activated protein kinase 9 (Homo sapiens) (UniProt P45984); assay: Inhibition of wild-type human full length JNK2 (M1 to Q382 residues) expressed in mammalian expression system at 1 uM by Kinomescan method; in short: as §1
[7] = molecular target: Cyclin-dependent kinase 7 (Homo sapiens) (UniProt P50613); assay: Inhibition of wild-type human full length CDK7 (M1 to L344 residues) expressed in mammalian expression system at 1 uM by Kinomescan method; in short: as §1
Cyclin-dependent kinase 7 (Homo sapiens), sequence (P50613 whole entry, the tested form may be a part): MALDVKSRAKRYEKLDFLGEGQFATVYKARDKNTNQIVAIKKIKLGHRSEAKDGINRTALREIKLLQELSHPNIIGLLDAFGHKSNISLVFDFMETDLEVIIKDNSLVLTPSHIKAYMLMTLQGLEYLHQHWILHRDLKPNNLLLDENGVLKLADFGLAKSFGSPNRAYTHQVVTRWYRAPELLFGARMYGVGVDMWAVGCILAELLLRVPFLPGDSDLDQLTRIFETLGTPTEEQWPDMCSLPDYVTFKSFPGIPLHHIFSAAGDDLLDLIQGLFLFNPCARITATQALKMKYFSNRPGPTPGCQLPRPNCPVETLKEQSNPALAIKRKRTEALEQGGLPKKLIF

[8] = molecular target: Serine/threonine-protein kinase ULK2 (Homo sapiens) (UniProt Q8IYT8); assay: Inhibition of wild-type human partial length ULK2 (M1 to S301 residues) expressed in mammalian expression system at 1 uM by Kinomescan method; in short: as §3
Serine/threonine-protein kinase ULK2 (Homo sapiens), sequence (Q8IYT8 whole entry, the tested form may be a part): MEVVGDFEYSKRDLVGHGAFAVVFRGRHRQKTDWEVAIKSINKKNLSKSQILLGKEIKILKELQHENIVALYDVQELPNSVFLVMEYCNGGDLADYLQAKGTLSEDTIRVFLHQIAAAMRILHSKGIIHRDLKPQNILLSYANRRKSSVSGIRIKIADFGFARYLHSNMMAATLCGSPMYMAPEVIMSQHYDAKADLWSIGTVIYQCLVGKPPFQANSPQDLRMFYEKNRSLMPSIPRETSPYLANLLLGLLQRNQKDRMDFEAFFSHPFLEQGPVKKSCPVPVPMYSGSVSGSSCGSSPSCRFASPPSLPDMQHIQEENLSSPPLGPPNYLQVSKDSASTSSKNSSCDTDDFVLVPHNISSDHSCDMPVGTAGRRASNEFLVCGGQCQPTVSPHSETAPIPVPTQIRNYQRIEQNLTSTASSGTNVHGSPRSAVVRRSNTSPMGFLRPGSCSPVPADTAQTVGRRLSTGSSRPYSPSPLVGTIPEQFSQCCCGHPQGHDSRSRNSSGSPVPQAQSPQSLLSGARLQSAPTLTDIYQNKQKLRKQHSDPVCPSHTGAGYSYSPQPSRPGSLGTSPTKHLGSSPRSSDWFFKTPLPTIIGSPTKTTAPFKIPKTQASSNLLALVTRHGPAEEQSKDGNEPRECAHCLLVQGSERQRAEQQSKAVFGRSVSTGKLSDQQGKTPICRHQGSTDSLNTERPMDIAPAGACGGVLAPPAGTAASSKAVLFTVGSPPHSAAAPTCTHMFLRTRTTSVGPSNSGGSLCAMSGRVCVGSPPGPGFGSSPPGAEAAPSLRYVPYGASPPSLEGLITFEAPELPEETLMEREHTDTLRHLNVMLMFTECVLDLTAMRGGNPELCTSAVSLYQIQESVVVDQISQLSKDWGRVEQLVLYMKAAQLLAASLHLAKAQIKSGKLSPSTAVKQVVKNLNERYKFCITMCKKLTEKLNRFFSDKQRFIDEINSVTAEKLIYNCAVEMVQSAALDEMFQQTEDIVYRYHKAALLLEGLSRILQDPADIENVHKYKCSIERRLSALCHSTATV

[9] = molecular target: Serine/threonine-protein kinase PAK 1 (Homo sapiens) (UniProt Q13153); assay: Inhibition of wild-type human partial length PAK1 (S149 to H545 residues) expressed in bacterial expression system at 1 uM by Kinomescan method; in short: as §2
[10] = molecular target: Inhibitor of nuclear factor kappa-B kinase subunit alpha (Homo sapiens) (UniProt O15111); assay: Inhibition of wild-type human full length IKK-alpha (M1 to E745 residues) expressed in mammalian expression system at 1 uM by Kinomescan method; in short: as §1
Inhibitor of nuclear factor kappa-B kinase subunit alpha (Homo sapiens), sequence (O15111 whole entry, the tested form may be a part): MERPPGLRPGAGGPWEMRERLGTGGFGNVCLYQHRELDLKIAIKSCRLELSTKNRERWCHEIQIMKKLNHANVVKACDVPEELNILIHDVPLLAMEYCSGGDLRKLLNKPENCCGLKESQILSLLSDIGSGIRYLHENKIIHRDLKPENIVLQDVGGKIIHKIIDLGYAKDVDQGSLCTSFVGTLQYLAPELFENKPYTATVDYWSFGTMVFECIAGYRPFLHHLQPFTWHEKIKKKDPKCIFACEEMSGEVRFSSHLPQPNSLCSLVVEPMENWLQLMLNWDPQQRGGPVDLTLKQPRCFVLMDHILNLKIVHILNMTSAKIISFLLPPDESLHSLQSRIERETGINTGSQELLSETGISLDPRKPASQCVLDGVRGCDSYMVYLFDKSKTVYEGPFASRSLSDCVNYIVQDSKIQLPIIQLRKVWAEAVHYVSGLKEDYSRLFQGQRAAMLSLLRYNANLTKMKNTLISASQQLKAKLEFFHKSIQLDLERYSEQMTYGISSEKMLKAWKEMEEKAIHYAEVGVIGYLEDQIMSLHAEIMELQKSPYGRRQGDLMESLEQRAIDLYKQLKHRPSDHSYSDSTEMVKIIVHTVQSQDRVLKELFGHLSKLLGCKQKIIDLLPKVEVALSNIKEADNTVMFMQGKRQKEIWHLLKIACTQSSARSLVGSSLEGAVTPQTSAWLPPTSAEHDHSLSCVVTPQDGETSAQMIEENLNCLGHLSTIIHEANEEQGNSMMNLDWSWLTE

[11] = molecular target: Non-receptor tyrosine-protein kinase TYK2 (Homo sapiens) (UniProt P29597); assay: Inhibition of wild-type human partial length TYK2 JH1 catalytic domain (V877 to C1187 residues) expressed in mammalian expression system at 1 uM by Kinomescan method; in short: as §3
[12] = molecular target: Macrophage colony-stimulating factor 1 receptor (Homo sapiens) (UniProt P07333); assay: Inhibition of wild-type human partial length CSF1R (I564 to S939 residues) expressed in bacterial expression system at 1 uM by Kinomescan method; in short: as §2
[13] = molecular target: MAP kinase-interacting serine/threonine-protein kinase 2 (Homo sapiens) (UniProt Q9HBH9); assay: Inhibition of wild-type human partial length MKNK2 (G63 to S388 residues) expressed in mammalian expression system at 1 uM by Kinomescan method; in short: as §2
[14] = molecular target: Platelet-derived growth factor receptor beta (Homo sapiens) (UniProt P09619); assay: Inhibition of wild-type human partial length PDGFRB (V582 to Y1009 residues) expressed in bacterial expression system at 1 uM by Kinomescan method; in short: as §2
Platelet-derived growth factor receptor beta (Homo sapiens), sequence (P09619 whole entry, the tested form may be a part): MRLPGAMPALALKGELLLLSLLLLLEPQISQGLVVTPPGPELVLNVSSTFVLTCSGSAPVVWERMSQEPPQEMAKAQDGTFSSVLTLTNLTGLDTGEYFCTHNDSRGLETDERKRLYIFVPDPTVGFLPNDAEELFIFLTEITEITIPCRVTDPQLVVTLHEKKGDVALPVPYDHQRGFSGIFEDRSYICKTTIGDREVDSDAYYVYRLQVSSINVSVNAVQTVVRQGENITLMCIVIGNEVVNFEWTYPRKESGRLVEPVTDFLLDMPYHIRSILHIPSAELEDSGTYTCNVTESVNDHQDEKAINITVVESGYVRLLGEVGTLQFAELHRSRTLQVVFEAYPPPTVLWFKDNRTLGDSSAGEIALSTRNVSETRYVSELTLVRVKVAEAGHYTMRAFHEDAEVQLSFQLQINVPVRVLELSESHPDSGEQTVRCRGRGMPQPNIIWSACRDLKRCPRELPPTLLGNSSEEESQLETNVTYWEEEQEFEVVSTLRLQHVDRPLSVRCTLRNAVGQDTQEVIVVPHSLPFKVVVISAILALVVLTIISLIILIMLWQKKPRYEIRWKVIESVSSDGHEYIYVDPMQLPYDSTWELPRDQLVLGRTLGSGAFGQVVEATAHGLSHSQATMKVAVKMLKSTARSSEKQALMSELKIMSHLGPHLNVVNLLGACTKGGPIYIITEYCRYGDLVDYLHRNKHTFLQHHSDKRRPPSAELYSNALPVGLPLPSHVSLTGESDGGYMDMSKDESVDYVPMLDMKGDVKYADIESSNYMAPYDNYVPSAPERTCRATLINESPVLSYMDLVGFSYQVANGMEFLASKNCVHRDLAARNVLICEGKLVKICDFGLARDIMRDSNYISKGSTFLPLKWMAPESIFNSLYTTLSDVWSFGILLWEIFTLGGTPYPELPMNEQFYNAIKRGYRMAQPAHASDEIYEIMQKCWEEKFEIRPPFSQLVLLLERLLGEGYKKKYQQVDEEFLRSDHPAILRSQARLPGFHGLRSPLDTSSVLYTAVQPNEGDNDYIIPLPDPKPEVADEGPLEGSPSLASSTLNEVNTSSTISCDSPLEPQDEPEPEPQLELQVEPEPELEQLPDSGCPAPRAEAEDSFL

Mus musculus [15] = assay: Antiinflammatory activity in LPS-induced C57BL/6 mouse model of acute lung injury assessed as reduction in IL12 mRNA level at 10 mg/kg, iv pretreated for 15 mins followed by LPS stimulation and measured after 6 hrs by SYBR green staining-based qRT-PCR analysis; format: functional, organism-based
In short: (§4)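 Total lung RNA extracted, with DNase I removal of residual DNA. Quantitative PCR with mouse gene primers; each gene normalized to β-actin. C57BL/6 mice given compound iv 15 min before intraperitoneal LPS (20 mg/kg) and killed at 6 h.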

[16] = molecular target: Receptor-type tyrosine-protein kinase FLT3 (Homo sapiens) (UniProt P36888); assay: Inhibition of wild-type human partial length FLT3 (V592 to Y969 residues) expressed in bacterial expression system at 1 uM by Kinomescan method; in short: as §2
Mus musculus [17] = assay: Antiinflammatory activity in LPS-induced C57BL/6 mouse model of acute lung injury assessed as reduction in TNFalpha mRNA level at 10 mg/kg, iv pretreated for 15 mins followed by LPS stimulation and measured after 6 hrs by SYBR green staining-based qRT-PCR analysis; format: functional, organism-based; in short: as §4
[18] = molecular target: Insulin receptor (Homo sapiens) (UniProt P06213); assay: Inhibition of wild-type human partial length INSR (P997 to E1318 residues) expressed in mammalian expression system at 1 uM by Kinomescan method; in short: as §2
[19] = molecular target: Serine/threonine-protein kinase DCLK1 (Homo sapiens) (UniProt O15075); assay: Inhibition of wild-type human partial length DCAMKL1 (L270 to A662 residues) expressed in mammalian expression system at 1 uM by Kinomescan method; in short: as §2
[20] = molecular target: Rho-associated protein kinase 2 (Homo sapiens) (UniProt O75116); assay: Inhibition of wild-type human partial length ROCK2 (M1 to T431 residues) expressed in mammalian expression system at 1 uM by Kinomescan method; in short: as §2
Mus musculus [21] = assay: Antiinflammatory activity in LPS-induced C57BL/6 mouse model of acute lung injury assessed as reduction in IL6 mRNA level at 10 mg/kg, iv pretreated for 15 mins followed by LPS stimulation and measured after 6 hrs by SYBR green staining-based qRT-PCR analysis; format: functional, organism-based; in short: as §4
[22] = molecular target: Epidermal growth factor receptor (Homo sapiens) (UniProt P00533); assay: Inhibition of wild-type human partial length EGFR (R669 to V1011 residues) expressed in bacterial expression system at 1 uM by Kinomescan method
Epidermal growth factor receptor (Homo sapiens), sequence (P00533 whole entry, the tested form may be a part): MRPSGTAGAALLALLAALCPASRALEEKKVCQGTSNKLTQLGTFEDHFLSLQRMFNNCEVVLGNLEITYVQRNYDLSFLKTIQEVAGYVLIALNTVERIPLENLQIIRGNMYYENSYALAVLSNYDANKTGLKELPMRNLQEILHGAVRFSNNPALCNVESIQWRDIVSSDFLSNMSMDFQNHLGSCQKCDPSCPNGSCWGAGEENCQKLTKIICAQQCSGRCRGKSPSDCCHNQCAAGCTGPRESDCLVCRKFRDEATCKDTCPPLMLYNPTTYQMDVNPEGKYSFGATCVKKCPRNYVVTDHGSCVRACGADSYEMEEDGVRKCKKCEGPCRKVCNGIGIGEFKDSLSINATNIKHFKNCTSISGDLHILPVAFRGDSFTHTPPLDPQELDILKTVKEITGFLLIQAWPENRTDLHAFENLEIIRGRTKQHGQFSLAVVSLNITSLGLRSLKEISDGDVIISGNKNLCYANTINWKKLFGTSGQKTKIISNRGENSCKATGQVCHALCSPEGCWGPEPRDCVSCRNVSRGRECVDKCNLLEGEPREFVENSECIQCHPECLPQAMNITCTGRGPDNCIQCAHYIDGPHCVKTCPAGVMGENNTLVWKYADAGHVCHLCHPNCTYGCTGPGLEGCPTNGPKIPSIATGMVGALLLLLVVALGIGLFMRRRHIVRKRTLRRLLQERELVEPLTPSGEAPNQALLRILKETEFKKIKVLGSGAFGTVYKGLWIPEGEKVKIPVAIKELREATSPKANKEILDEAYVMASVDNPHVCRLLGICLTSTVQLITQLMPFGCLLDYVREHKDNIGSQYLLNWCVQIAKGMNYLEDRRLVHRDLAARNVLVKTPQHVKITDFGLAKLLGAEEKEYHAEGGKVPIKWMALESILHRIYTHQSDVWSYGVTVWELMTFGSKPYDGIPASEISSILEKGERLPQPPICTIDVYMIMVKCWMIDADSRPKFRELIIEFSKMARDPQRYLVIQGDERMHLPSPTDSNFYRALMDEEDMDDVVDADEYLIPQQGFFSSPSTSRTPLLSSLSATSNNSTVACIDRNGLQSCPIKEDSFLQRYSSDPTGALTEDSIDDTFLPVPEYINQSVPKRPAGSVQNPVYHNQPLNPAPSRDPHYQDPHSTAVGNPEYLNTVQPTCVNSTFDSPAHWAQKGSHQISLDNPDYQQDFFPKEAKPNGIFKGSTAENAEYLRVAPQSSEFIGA
In short: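 KINOMEscan competition binding panel (98 kinases) run by the provider, compound screened once at 1 μM. Read-out is percent of control: [(test signal − positive control signal)/(negative control signal − positive control signal)] × 100. DMSO negative control sets 100% Ctrl and a control compound sets 0% Ctrl; lower values mean stronger hits.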

SMILES: O=C(Nc1ccc2[nH]nc(-c3ccc4[nH]ccc4c3)c2c1)c1c(Cl)cccc1Cl
- inhibition [1]: inactive
- inhibition [2]: inactive
- inhibition [3]: inactive
- inhibition [4]: inactive
- inhibition [5]: inactive
- inhibition [6]: inactive
- inhibition [7]: inactive
- inhibition [8]: inactive
- inhibition [9]: inactive
- inhibition [10]: inactive
- inhibition [11]: inactive
- inhibition [12]: inactive
- inhibition [13]: inactive
- inhibition [14]: inactive
- Activity (Mus musculus [15]): Active
- inhibition [16]: inactive
- Activity (Mus musculus [17]): Active
- inhibition [18]: inactive
- inhibition [19]: inactive
- inhibition [20]: inactive
- Activity (Mus musculus [21]): Active
- inhibition [22]: inactive
